Rows were chosen to be rich in hits. Some 4.6% of all compounds tested hit in one or more screens of this group.
GPR7 antagonist: blocks human GPR7 receptor signaling. P48145. GPR7-expressing cells, fluorescence antagonist assay. inhibition, % at 4.4 µM. 290,000 compounds, 1.1% hits. AID 1861; in the data active means inhibition above about 16%, passing the limit was not always enough;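 further: cells stimulated with the agonist NPW; 0% = agonist with vehicle and 100% = vehicle without agonist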
TAAR1 antagonist: human TAAR1 antagonism. Q96RJ0. CHO RD-HGA16 TAAR1, Fluo-8 calcium fluorescence, antagonist. inhibition, % at 3 µM. 360,000 compounds, 1.5% hits. AID 624466;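 active means inhibition above a per-plate cutoff, the mean inhibition of test compounds on that plate plus 3 SD, cut at about 49% in these data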;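 further: 0% = DMSO plus EC80 beta-PEA response and 100% = DMSO alone without agonist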
Target sequence (Q96RJ0 whole entry, looked up): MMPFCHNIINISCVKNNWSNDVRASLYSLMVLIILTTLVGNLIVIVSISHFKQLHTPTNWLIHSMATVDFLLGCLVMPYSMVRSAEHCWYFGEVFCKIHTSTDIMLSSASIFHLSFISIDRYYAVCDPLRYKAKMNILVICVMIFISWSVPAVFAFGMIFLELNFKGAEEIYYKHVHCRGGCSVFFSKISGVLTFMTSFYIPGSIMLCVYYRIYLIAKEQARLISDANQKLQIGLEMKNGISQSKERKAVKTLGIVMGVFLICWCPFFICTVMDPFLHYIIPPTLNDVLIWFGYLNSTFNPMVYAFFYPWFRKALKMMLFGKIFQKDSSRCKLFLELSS
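Test system – hTAAR1-expressing CHO RD-HGA16 cells, Gα16-coupled · Reagent – β-PEA at EC80 concentration, post-compound challenge · Compound dosing – 3 µM, single point · Timing – 140 s kinetic read after compound, 140 s after agonist · Detection – Fluo-8 intracellular calcium dye fluorescence, real-time kinetic reads · Control set – DMSO and EC80 PEA controls · Repeats – n of 1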
CHO parental Ca: counter-screen for OX1R antagonists: effect in parental CHO cells; parental CHO-K1, ATP-induced calcium, Fluo-8 fluorescence; AID 463079; 330,000 compounds, 0.63% hits; inhibition, % at 5.6 µM;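 active means inhibition above that plate's mean sample inhibition plus 3 SD, cut at about 26% in these data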;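 further: 0% = ATP-challenged DMSO wells and 100% = DMSO wells without ATP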
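Material: parental CHO cells / Compound: single nominal dose of 5.6 µM per compound / Signal: Fluo-8 fluorescence / Replicates: singlicate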
TAAR1 ag: human TAAR1 agonism; Q96RJ0; AID 624467; 360,000 compounds, 0.99% hits; CHO RD-HGA16 TAAR1, Fluo-8 calcium fluorescence; vehicle wells 0%, saturating PEA agonist 100%; activation, % at 3 µM;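 active means activation above the mean activation of all test compounds in the run plus 3 SD, cut at about 38% in these data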
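Benchmarks: low control DMSO, high control PEA (EC100); System: CHO RD-HGA16 cells carrying human TAAR1 plus Gα16; Detection: Fluo-8 fluorescence, 5 s baseline then 140 s kinetic read; Schedule: 17-24 h plating, Fluo-8 75 min 37 °C, 30 min RT; Read-out basis: % activation from peak over basal fluorescence ratio, DMSO-to-PEA scaled.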
OX1R antag-1: human HCRTR1 antagonism. 330,000 compounds, 0.43% hits. inhibition, % at 5 µM. O43613. CHO/OX1R cells, Fluo-8 calcium fluorescence, orexin A;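 active means inhibition above its plate's threshold, mean inhibition of all tested compounds on the plate plus 3 SD, cut at about 37% in these data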;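 further: 0% = orexin A challenge wells and 100% = SB-334867-A antagonist wells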
Target sequence (O43613 whole entry, looked up): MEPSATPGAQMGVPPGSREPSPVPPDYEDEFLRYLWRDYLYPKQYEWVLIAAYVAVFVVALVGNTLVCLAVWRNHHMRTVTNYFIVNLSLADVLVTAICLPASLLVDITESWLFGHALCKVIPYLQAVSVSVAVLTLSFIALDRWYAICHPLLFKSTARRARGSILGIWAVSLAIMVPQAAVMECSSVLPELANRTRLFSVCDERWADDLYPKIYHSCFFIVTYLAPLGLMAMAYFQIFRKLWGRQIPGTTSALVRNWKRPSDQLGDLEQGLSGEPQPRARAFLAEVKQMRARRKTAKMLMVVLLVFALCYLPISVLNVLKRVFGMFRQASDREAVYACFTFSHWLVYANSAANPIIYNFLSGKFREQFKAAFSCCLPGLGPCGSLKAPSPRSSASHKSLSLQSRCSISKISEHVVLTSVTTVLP
OX1R antag-2: blocks the human orexin 1 receptor | O43613 | OX1R-expressing cells, FRET antagonist read-out | inhibition, % at 6.6 µM | 330,000 compounds, 1.8% hits; in the data active means inhibition mostly above about 38%, no sharp cut-off; inactive means mostly below about 40%;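 further: 0% = agonist challenge alone and 100% = reference antagonist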
TAAR1 nonsel count: counter-screen for TAAR1 antagonists: nonselective antagonists; shares compounds with TAAR1 antagonist; inhibition, % at 3 µM; AID 651780; counterscreen cell line, calcium fluorescence, antagonist mode; 2,400 compounds, 77% hits; in the data active means inhibition above about 22%;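 further: CHO-Ga16 host cells stimulated with ATP at an EC80 level; 0% = agonist EC80 plus vehicle and 100% = vehicle without agonist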
TAAR1 antag conf: human TAAR1 antagonism, confirmed; shares compounds with TAAR1 antagonist; TAAR1-expressing cells, fluorescence antagonist read-out; inhibition, % at 3 µM; 2,400 compounds, 40% hits; in the data active means inhibition above about 49%;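 further: CHO-Ga16 host cells challenged with agonist PEA near its EC80; 0% = agonist at EC80 plus vehicle and 100% = vehicle with no agonist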
Ga16 nonsel ag: counter-screen for TAAR1 antagonists: nonselective Ga16 agonists | 2,400 compounds, 18% hits | shares compounds with TAAR1 antagonist | Ga16-expressing cells, calcium fluorescence, agonist counterscreen | AID 651953 | activation, % at 3 µM; in the data active means activation above about 12%;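 further: 0% = vehicle wells and 100% = saturating stimulus response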
TAAR1 ag count: activates human TAAR1 in antagonist counter-screen | shares compounds with TAAR1 antagonist | hTAAR1 cell line, fluorescence activation, agonist mode | activation, % at 3 µM | 2,400 compounds, 2% hits | AID 651955; in the data active means activation above about 37%;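 further: CHO cells stably expressing TAAR1 with calcium dye readout; 0% = DMSO vehicle and 100% = full agonist response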
An asterisk follows results filed as active; . = no result given.

SMILES | GPR7 antagonist | TAAR1 antagonist | CHO parental Ca | TAAR1 ag | OX1R antag-1 | OX1R antag-2 | TAAR1 nonsel count | TAAR1 antag conf | Ga16 nonsel ag | TAAR1 ag count
COc1ccc(C(=O)/C=C/C(=O)N(CC(=O)NC2CCCCC2)Cc2ccccc2OC)c(O)c1 | -6 | 0 | . | 8 | . | . | . | . | . | .
Cc1cc(C(=O)N/N=C/c2ccc([N+](=O)[O-])o2)c(C)o1 | -17 | -10 | -5 | -1 | 8 | 32 | . | . | . | .
CC(=O)c1nnn(-c2cccc([N+](=O)[O-])c2)c1C | 0 | -2 | -3 | 2 | -16 | 30 | . | . | . | .
Cc1ccc(C)c(NC(=O)COc2cccc3c2CCN(Cc2ccccc2)C3=O)c1 | -9 | 63* | -30 | 8 | -40 | 6 | 27* | 39 | 5 | 2
O=C(Nc1cc([N+](=O)[O-])ccc1O)c1ccc2c(c1)C(=O)N(Cc1ccco1)C2=O | 2 | 16 | -4 | 4 | -4 | 32 | . | . | . | .
O=C(NCc1nc2ccccc2[nH]1)C1=C[C@@H](c2csc3ccccc23)C[C@@H](OCc2ccc(CO)cc2)O1 | -7 | 48 | -10 | 19 | -17 | 13 | . | . | . | .
COc1ccc(CC(=O)Nc2cccc(-c3nnc(-c4ccc(C)cc4)o3)c2)cc1OC | -9 | 82* | -9 | 24 | -30 | 26 | 53* | 69* | 17* | 15
COc1cccc(OC)c1C(=O)NC(=S)N1CCN(c2ccc(C(F)(F)F)cc2[N+](=O)[O-])CC1 | -12 | 81* | -21 | 15 | -15 | -5 | 31* | 51* | 7 | 5
O=C(Nc1ccccc1N1CCOCC1)c1cc(-c2ccco2)nc2ccccc12 | -18 | 62* | -44 | 18 | -22 | 33 | 29* | 49* | 8 | 9
O=C1Nc2ccccc2C(=O)N(c2ccc3c(c2)OCCO3)C1C(=O)NC1CC1 (configuration not stated) | . | -17 | . | 1 | . | . | . | . | . | .
O=C(COc1ccccc1)N/N=C/c1ccc([N+](=O)[O-])o1 | -6 | 5 | 0 | 2 | -7 | 53 | . | . | . | .
COC(=O)c1cc(Nc2cc(C)c3c(O)cccc3n2)cc(C(=O)OC)c1 | -19 | 63* | -13 | 9 | -25 | 27 | 24* | 37 | 5 | 15
COc1ccc(CCNC(=O)c2ccc(Cl)c(S(=O)(=O)N(C)c3ccccc3)c2)cc1 | -13 | 57* | -2 | 12 | -2 | 3 | 33* | 44 | 9 | 3
CNC(=O)c1ccsc1NC(=O)c1sc2ccccc2c1Cl | -8 | 71* | 7 | 10 | -20 | 56* | 35* | 50* | 9 | 4
CC1(C(=O)NS(=O)(=O)c2ccc(Cl)s2)CCN1C(=O)C1(c2ccc(Cl)cc2)CC1 (configuration not stated) | . | -8 | . | 2 | . | . | . | . | . | .
COc1ccc2cc(-c3cc(C(=O)OCC(=O)NC4CCS(=O)(=O)C4)c4ccccc4n3)ccc2c1 (configuration not stated) | -2 | 59* | -1 | 16 | 26 | 52 | 41* | 51* | 12* | 9
COc1ccc(CN2C[C@@H](CO)O[C@@H](n3cnc4c(N5CCCC5)ncnc43)C2)cc1 | . | 3 | . | 0 | . | . | . | . | . | .
CC(C)(C)OC(=O)CNC(=O)c1[nH]cnc1C(=O)NCCCCCNC(=O)OC(C)(C)C | -10 | 68* | 3 | 29 | -11 | 26 | 41* | 60* | 16* | 16
COc1cccc(N2CCN(C(=O)CC(C)(C)CC3=NS(=O)(=O)c4ccccc4N3)CC2)c1 | -6 | 72* | 15 | 17 | -1 | 12 | 36* | 59* | 14* | 16
O=C1N[C@@H](c2ccccc2)COC(=O)[C@@H](Cc2ccc(F)cc2)C/C=C\C[C@H]1CC(=O)N(CCO)Cc1ccccc1 | . | 59* | -21 | 31 | 16 | 9 | 37* | 58* | 14* | 13
CC1(C)C(=O)N(CCN2CCC(C(=O)c3ccc(F)cc3)CC2)c2ccccc21 | . | 87* | -14 | 13 | -17 | 19 | 37* | 56* | 12* | 10
Cc1sc2ncnc(N3CCC(C(=O)N(C)CC(=O)Nc4cccc(F)c4)CC3)c2c1C | . | 68* | . | 18 | . | . | 32* | 55* | 13* | 12
COCc1cc(N2CCNC[C@H]2C)ccc1N1CCS(=O)(=O)CC1 | . | 10 | . | 1 | . | . | . | . | . | .
COc1ccc(-c2nc(C(=O)NCC3CCCO3)cc3c2[nH]c2ccccc23)cc1 (configuration not stated) | -2 | 67* | -9 | 3 | -11 | 22 | 25* | 43 | 4 | 0
O=C(Cc1csc(NC(=O)Nc2cccc(Cl)c2)n1)NCc1ccccn1 | . | 65* | -22 | 14 | -30 | 4 | 29* | 40 | 10 | 17
SMILES | GPR7 antagonist | TAAR1 antagonist | CHO parental Ca | TAAR1 ag | OX1R antag-1 | OX1R antag-2 | TAAR1 nonsel count | TAAR1 antag conf | Ga16 nonsel ag | TAAR1 ag count
COc1cc(/C=C(/C#N)c2nc3ccccc3[nH]2)ccc1OCc1ccc(C(=O)O)o1 | 2 | 7 | -9 | 4 | -7 | 19 | . | . | . | .
O=C(COc1ccccc1[N+](=O)[O-])Nc1cccc(S(=O)(=O)NC2=NCCCCC2)c1 | . | 22 | 1 | 14 | -27 | 5 | . | . | . | .
Cc1cc(O)cc(=O)n1-c1cccc(Br)c1 | . | -20 | . | 1 | . | . | . | . | . | .
COc1ccc(C(C)=O)cc1COC(=O)[C@H](Cc1ccccc1)NC(=O)c1ccco1 | . | 56* | -15 | 8 | -20 | 17 | 22* | 44 | 10 | 13
CCOc1ccc(C(C(=O)NC2CCCC2)N(C(=O)c2snc(C(N)=O)c2N)c2cccc(O)c2)cc1 (configuration not stated) | -12 | 99* | 25 | 17 | 24 | 14 | 37* | 81* | 8 | 8
COc1cc(OC)cc(-c2c(-c3cccs3)c3cc(-c4ccc5[nH]ccc5c4)ccc3n2C)c1 | . | -3 | -10 | 2 | -37 | 0 | . | . | . | .
CCN(CC)S(=O)(=O)N1CCC(C(=O)NCc2ccco2)CC1 | -7 | 10 | -12 | 3 | -14 | 1 | . | . | . | .
CC(C)C[C@@H]1Cc2[nH][nH]c(=O)c2[C@H](C(C)C)O1 | . | 0 | . | -1 | . | . | . | . | . | .
O=C(Nc1cc([N+](=O)[O-])ccc1O)c1cccc(C(=O)Nc2cc([N+](=O)[O-])ccc2O)c1 | -16 | -6 | -5 | 8 | -4 | 8 | . | . | . | .
COc1ccc(CCNCC(O)COc2cccc(Br)c2)cc1 (configuration not stated) | 0 | -12 | -27 | 14 | -47 | 28 | . | . | . | .
O=C(C(=O)N1CCC(CNS(=O)(=O)c2ccc(OC(F)(F)F)cc2)CC1)c1cc2ccccc2o1 | . | 6 | . | -1 | . | . | . | . | . | .
CC(C)[C@H](NC(=O)c1ccccc1)C(=O)OCC(=O)/C=C1/N(C)c2ccccc2C1(C)C | 13 | 71* | 7 | 11 | -11 | 21 | 41* | 55* | 9 | 4
